# Source: ChEMBL document CHEMBL1148412, “Discovery of a new class of anilinoquinazoline inhibitors with high affinity and specificity for the tyrosine kinase domain of c-Src” (J Med Chem, 2004)
# Legend:
# [1] = target: Proto-oncogene tyrosine-protein kinase Src (Homo sapiens, UniProt P12931); experiment: In vitro inhibitory concentration against src-tyrosine kinase
# [2] = target: Vascular endothelial growth factor receptor 2 (Homo sapiens, UniProt P35968); experiment: In vitro inhibitory concentration against VEGF receptor 2.
# Procedure, shortened: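 KDR kinase selectivity assay, using a previously reported method. IC50 is the mean of at least three independent dose-response curves.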
# A549 = experiment: In vitro inhibitory concentration against proliferation of A459 cell line.; settings: Homo sapiens
# Rattus norvegicus = species on record: Rattus norvegicus; experiment: Percentage in free rat serum was determined; type: ADME, organism-based
# [3] = pKa was determined; type: physicochemical
# [4] = target: Vascular endothelial growth factor receptor 1 (Homo sapiens, UniProt P17948); experiment: Inhibition of Vascular endothelial growth factor receptor 1
# Angiopoietin-1 receptor = Angiopoietin-1 receptor (Homo sapiens, UniProt Q02763); experiment: Inhibition of Tyrosine protein kinase receptor TIE-2
# [5] = Solubility was determined; type: physicochemical
# [6] = target: Fibroblast growth factor receptor 1 (Homo sapiens, UniProt P11362); experiment: In vitro inhibition of Fibroblast growth factor receptor (FTK)
# [7] = Total body clearance in rat i.v. at 2 mg/kg concentration; type: ADME, organism-based; parameters: dose 2 mg/kg, route intravenous; settings: in vivo, iv
# Procedure, shortened: (§1)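 Single-dose rat pharmacokinetics: intravenous 2 mg/kg in 25% (w/v) hydroxypropyl-β-cyclodextrin/Sorenson's phosphate buffer (pH 5.5), or oral 20 mg/kg. Oral parameters are Cmax, AUC0-∞ and 24 h blood level. Intravenous parameters are clearance, terminal half-life and Vdss. Bioavailability (F) is derived from the oral and intravenous arms.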
# [8] = C24h in rat p.o. at 20 mg/kg concentration; type: ADME, organism-based; parameters: dose 20 mg/kg, route oral; settings: in vivo, po, read-out: C24h; procedure, shortened: as §1
# [9] = Bioavailability in rat (dose 20 mg/kg p.o.); settings: in vivo, po
# [10] = Vdss in rat i.v. at 2 mg/kg concentration; type: ADME, organism-based; parameters: dose 2 mg/kg, route intravenous; settings: in vivo, iv, read-out: Vdss; procedure, shortened: as §1
# [11] = AUC in rat p.o. at 20 mg/kg concentration; type: ADME, organism-based; parameters: dose 20 mg/kg, route oral; settings: plasma, po; procedure, shortened: as §1
# [12] = Cmax in rat p.o. at 20 mg/kg concentration; type: ADME, organism-based; parameters: dose 20 mg/kg, route oral; settings: in vivo, po; procedure, shortened: as §1
# [13] = Half life in rat i.v. at 2 mg/kg concentration; type: ADME, organism-based; parameters: dose 2 mg/kg, route intravenous; settings: in vivo, iv; procedure, shortened: as §1
# [14] = Cl in rat i.v. at 2 mg/kg concentration; type: ADME, organism-based; parameters: dose 2 mg/kg, route intravenous; settings: in vivo, iv; procedure, shortened: as §1
# Sequence of Proto-oncogene tyrosine-protein kinase Src (P12931 2-536 limits assumed): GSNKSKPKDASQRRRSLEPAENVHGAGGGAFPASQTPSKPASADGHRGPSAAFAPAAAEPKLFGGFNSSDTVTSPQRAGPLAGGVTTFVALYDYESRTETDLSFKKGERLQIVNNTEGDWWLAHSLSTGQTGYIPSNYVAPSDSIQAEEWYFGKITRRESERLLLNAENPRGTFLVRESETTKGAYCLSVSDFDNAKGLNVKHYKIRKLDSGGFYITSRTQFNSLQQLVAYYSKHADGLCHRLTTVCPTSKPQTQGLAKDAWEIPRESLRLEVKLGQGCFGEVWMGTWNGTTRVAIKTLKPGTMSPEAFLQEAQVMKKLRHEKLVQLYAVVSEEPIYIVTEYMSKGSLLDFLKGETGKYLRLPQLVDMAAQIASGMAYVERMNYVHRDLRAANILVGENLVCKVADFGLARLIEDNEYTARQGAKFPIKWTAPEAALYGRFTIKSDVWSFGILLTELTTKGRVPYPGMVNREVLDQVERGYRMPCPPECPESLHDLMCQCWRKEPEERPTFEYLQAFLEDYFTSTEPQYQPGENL
# Sequence of Vascular endothelial growth factor receptor 1 (P17948 whole entry): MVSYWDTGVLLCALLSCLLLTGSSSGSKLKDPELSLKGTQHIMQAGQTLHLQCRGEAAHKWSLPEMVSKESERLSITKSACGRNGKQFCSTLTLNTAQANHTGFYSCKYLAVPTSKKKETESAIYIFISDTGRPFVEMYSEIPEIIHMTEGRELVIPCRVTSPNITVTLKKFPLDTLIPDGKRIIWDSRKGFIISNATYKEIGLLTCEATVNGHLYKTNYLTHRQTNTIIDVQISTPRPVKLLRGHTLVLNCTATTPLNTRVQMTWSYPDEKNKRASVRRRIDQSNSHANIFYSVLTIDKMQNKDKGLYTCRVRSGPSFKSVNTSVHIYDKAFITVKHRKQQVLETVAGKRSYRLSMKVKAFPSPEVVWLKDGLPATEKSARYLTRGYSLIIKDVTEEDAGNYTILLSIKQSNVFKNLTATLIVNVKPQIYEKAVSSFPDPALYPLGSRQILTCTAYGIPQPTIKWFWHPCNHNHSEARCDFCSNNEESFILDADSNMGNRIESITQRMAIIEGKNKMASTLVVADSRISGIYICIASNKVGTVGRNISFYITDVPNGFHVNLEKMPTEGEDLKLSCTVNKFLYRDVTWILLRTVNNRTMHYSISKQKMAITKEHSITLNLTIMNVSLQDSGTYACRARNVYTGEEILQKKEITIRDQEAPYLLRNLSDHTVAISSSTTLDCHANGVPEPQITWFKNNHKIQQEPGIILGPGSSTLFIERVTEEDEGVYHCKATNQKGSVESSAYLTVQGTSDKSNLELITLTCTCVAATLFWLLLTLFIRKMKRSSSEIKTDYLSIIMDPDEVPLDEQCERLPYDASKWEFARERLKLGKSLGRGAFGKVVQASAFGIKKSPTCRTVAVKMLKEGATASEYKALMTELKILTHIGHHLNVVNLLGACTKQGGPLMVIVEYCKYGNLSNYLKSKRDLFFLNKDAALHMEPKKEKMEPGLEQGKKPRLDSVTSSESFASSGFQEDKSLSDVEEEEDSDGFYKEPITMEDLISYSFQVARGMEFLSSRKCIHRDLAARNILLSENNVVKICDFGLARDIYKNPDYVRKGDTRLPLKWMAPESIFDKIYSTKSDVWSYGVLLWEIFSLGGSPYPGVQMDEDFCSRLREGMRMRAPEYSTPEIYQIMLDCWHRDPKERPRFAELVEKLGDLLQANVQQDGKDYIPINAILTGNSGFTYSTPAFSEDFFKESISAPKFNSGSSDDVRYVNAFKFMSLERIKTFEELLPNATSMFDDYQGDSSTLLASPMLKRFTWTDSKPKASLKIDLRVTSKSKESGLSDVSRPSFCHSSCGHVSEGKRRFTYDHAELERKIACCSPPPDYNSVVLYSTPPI
# Sequence of Fibroblast growth factor receptor 1 (P11362 whole entry): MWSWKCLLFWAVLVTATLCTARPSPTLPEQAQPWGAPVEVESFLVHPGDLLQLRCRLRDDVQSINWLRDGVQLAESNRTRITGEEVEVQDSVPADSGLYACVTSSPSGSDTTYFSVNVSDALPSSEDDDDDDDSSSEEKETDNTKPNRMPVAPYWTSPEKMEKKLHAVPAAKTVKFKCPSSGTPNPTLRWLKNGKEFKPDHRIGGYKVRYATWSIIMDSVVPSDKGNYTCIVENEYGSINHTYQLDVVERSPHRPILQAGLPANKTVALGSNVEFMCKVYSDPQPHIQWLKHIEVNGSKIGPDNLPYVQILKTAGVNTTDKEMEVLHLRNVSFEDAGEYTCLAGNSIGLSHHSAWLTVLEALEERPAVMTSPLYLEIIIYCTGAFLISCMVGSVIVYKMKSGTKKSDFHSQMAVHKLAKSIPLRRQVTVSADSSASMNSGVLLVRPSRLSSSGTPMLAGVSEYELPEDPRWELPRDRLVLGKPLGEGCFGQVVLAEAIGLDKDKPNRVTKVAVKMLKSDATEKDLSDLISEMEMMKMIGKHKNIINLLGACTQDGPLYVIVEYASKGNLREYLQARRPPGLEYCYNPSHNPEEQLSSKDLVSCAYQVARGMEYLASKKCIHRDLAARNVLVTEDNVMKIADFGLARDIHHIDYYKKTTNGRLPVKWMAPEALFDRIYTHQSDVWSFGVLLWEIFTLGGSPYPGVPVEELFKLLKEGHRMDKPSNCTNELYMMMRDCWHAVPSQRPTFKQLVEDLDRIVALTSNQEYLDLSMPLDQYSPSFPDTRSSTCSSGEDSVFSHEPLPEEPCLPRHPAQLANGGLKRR
# Sequence of Vascular endothelial growth factor receptor 2 (P35968 whole entry): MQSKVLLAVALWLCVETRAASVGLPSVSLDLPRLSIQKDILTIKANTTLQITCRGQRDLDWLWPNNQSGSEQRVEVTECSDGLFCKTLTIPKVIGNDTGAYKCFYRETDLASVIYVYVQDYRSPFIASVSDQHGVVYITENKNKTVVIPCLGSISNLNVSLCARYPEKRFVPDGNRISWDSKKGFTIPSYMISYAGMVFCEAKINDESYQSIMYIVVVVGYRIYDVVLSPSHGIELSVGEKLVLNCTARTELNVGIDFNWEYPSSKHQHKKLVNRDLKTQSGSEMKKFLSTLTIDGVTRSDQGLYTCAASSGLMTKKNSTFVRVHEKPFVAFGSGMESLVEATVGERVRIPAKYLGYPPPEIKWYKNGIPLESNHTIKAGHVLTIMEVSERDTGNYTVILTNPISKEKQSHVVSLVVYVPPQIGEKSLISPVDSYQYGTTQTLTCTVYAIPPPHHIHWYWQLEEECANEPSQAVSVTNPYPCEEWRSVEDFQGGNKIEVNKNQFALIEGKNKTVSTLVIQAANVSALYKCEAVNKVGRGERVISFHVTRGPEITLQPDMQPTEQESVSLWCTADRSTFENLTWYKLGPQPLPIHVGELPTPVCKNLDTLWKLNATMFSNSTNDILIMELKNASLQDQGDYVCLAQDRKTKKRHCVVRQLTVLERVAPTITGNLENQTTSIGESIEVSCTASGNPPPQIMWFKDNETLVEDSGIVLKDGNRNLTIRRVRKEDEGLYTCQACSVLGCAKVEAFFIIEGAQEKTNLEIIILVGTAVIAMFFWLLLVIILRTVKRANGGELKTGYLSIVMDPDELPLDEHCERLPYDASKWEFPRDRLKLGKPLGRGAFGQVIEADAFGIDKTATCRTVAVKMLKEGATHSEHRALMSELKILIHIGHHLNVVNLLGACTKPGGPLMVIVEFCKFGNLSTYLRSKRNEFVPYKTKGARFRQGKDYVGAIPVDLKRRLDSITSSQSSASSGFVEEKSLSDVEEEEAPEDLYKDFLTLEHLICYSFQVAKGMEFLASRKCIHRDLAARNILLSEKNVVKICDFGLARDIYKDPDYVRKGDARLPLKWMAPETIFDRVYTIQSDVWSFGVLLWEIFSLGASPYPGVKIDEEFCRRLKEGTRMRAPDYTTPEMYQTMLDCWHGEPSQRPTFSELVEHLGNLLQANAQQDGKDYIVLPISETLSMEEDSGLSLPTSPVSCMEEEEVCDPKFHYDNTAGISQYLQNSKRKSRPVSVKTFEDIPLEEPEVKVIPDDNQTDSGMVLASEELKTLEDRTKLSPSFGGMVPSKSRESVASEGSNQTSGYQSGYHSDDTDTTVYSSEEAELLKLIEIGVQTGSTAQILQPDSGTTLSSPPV
Structure (SMILES),IC50 [1],IC50 [2],IC50 (A549),further results
COc1cccc(Nc2ncnc3cc(OCCCN4CCOCC4)c(OC)cc23)c1,37 nM,1110 nM,1050 nM,
Clc1ccc2c(c1Nc1ncnc3cc(OCCCN4CCOCC4)ccc13)OCO2,10 nM,91300 nM,670 nM,
COc1cc2c(Nc3c(Cl)ccc4c3OCO4)ncnc2cc1OCCCN1CCOCC1,< 4 nM,17000 nM,180 nM,Activity (Rattus norvegicus): 10.5%; pKa [3]: 7.2; IC50 [4]: > 100000 nM; IC50 (Angiopoietin-1 receptor): 17100 nM; solubility ([5]; read-out: S): 71 µM; IC50 [6]: > 100000 nM
COc1cc2c(Nc3c(Cl)ccc4ccoc34)ncnc2cc1OCCCN1CCOCC1,10 nM,1380 nM,260 nM,
COc1cc2c(Nc3cccc4c(Cl)c[nH]c34)ncnc2cc1OCCCN1CCOCC1,20 nM,2320 nM,980 nM,
COc1ccc(Nc2ncnc3cc(OCCCN4CCOCC4)c(OC)cc23)cc1,477 nM,,,
COc1cc2c(Nc3c(Cl)ccc4c3OCO4)ncnc2cc1OCC1CCN(C)CC1,,15600 nM,260 nM,Activity (Rattus norvegicus): 9.8%; clearance [7]: 49 mL/min/kg; concentration at 24 h [8]: 60 nM; pKa [3]: 9.4; IC50 [4]: > 100000 nM; bioavailability [9]: 37%; Vd [10]: 17 L/kg; solubility ([5]; read-out: S): > 3300 µM; IC50 [6]: > 100000 nM; AUC [11]: 2500 ng·h/mL; Cmax [12]: 910 nM; half-life [13]: 5.7 h
COc1cc2c(Nc3cccc4c3OC(F)(F)O4)ncnc2cc1OCCCN1CCOCC1,270 nM,,,
COc1ccc(Cl)c(Nc2ncnc3cc(OCCCN4CCOCC4)c(OC)cc23)c1,10 nM,1180 nM,310 nM,
COc1cccc(Nc2ncnc3cc(OC)c(OC)cc23)c1,253 nM,,,
COc1cc2c(Nc3cccc4c(Cl)coc34)ncnc2cc1OCCCN1CCOCC1,< 4 nM,100 nM,,
COc1cc2c(Nc3c(Cl)ccc4c3OCO4)ncnc2cc1OCc1ccnc(C#N)c1,10 nM,77000 nM,230 nM,Activity (Rattus norvegicus): 1.6%; pKa [3]: 4.9; solubility [5]: 10 µM
COc1cc2c(Nc3cccc4ccoc34)ncnc2cc1OCCCN1CCOCC1,30 nM,410 nM,,
COc1cc2c(Nc3cccc4c3OCO4)ncnc2cc1OCCCN1CCOCC1,14 nM,4960 nM,210 nM,
COc1cc2c(Nc3cccc4c3OCCO4)ncnc2cc1OCCCN1CCOCC1,370 nM,,,
COc1cc2c(Nc3c(F)ccc4c3OCO4)ncnc2cc1OCCCN1CCOCC1,28 nM,8160 nM,450 nM,
COc1cc2c(Nc3c(Cl)ccc4c3OCO4)ncnc2cc1OCCCN1CCCCC1,< 4 nM,2170 nM,130 nM,Activity (Rattus norvegicus): 13.7%; concentration at 24 h [8]: 80 nM; pKa [3]: 9.7; IC50 [4]: > 100000 nM; bioavailability [9]: 86%; Vd [10]: 14.4 L/kg; IC50 (Angiopoietin-1 receptor): 11300 nM; solubility ([5]; read-out: S): > 2000 µM; IC50 [6]: > 100000 nM; AUC [11]: 7900 ng·h/mL; clearance [14]: 36 mL/min/kg; Cmax [12]: 2960 nM; half-life [13]: 5.8 h
COc1cc2c(Nc3cccc4[nH]ccc34)ncnc2cc1OCCCN1CCOCC1,177 nM,,,
CCOc1ccc(Cl)c(Nc2ncnc3cc(OCCCN4CCOCC4)c(OC)cc23)c1,963 nM,,,
COc1cc2c(Nc3c(Cl)ccc4occc34)ncnc2cc1OCCCN1CCOCC1,10 nM,1230 nM,230 nM,
COc1cc2c(Nc3cccc4cc[nH]c34)ncnc2cc1OCCCN1CCOCC1,260 nM,,,
COc1cc2c(Nc3cccc4occc34)ncnc2cc1OCCCN1CCOCC1,16 nM,250 nM,,
COc1ccccc1Nc1ncnc2cc(OCCCN3CCOCC3)c(OC)cc12,560 nM,,,
COc1cc2c(Nc3c(Br)ccc4c3OCO4)ncnc2cc1OCCCN1CCOCC1,< 4 nM,42600 nM,140 nM,
COc1cc2c(Nc3cccc4c3ccn4C)ncnc2cc1OCCCN1CCOCC1,40 nM,420 nM,,
COc1cc2ncnc(Nc3c(Cl)ccc4c3OCO4)c2cc1OCCCN1CCOCC1,50 nM,73800 nM,1200 nM,
COc1cc2c(Nc3ccc4c(c3)OCO4)ncnc2cc1OCCCN1CCOCC1,760 nM,,,
COc1cc2c(Nc3cccc4c3OCC4)ncnc2cc1OCCCN1CCOCC1,433 nM,,,
